This note sets out measurements from ChEMBL document CHEMBL1139237, “Identification of inhibitors of N5-carboxyaminoimidazole ribonucleotide synthetase by high-throughput screening” (Bioorg Med Chem, 2009).

Data set [1] is described as follows: Inhibition of Escherichia coli N5-CAIR synthetase by phosphate assay. The gist of the method: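 E. coli enzyme in 50 mM HEPES pH 7.5, 20 mM KCl, 6.0 mM MgCl2, 100 μM ATP, diluted saturated NaHCO3. Compound at eight concentrations, 0.78–100 μM, with 50 μM AIR added, run 5 min at room temperature. Quenched with malachite green reagent, A600 read after at least 15 min. IC50 taken from Hill fit between enzyme + AIR and no-AIR controls.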

A short description of data set [2]: Inhibition of Escherichia coli N5-CAIR synthetase using variable amount of ATP and fixed aminoimidazole ribonucleotide by ATPase assay. The gist of the method: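 PK/LDH-coupled assay at 37 °C in HEPES pH 7.5, KCl, MgCl2, 0.2 mM NADH, 2.0 mM PEP, 1.0 mM NaHCO3. AIR fixed at 100 μM and ATP varied 5–250 μM. Inhibitor at 0–50 μM added with AIR to start the reaction. NADH loss followed at 340 nm, initial velocity over the first 2 min. Mode from Lineweaver-Burk plots, Ki from slope replots.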

The nature of data set [3]: Inhibition of Escherichia coli N5-CAIR synthetase using variable amount of aminoimidazole ribonucleotide and fixed ATP by ATPase assay. A digest of the protocol:
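PK/LDH-coupled assay at 37 °C in HEPES pH 7.5, KCl, MgCl2, 0.2 mM NADH, 2.0 mM PEP, 1.0 mM NaHCO3. ATP fixed at 1.1 mM and AIR varied 5–250 μM. Inhibitor at 0–50 μM added with AIR to start the reaction. NADH loss read at 340 nm, initial rate over the first 2 min. Mode from Lineweaver-Burk plots, Ki from slope replots.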

The target of data set [4] is T1, Bifunctional phosphoribosylaminoimidazole carboxylase/phosphoribosylaminoimidazole succinocarboxamide synthetase (Homo sapiens) (UniProt P22234).
T1 sequence (whole entry): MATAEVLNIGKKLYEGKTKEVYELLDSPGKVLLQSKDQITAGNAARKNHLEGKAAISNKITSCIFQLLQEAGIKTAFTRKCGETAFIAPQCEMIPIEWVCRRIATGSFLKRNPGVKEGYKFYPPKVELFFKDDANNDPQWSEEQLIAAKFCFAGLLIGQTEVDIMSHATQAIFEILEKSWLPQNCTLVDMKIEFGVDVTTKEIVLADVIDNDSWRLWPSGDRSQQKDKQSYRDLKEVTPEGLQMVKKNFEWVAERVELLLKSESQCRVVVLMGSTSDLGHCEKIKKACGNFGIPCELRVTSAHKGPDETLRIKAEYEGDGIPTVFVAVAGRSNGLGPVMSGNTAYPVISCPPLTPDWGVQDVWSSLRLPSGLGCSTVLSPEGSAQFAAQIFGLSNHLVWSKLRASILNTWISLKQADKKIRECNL
Put plainly: Inhibition of human AIR carboxylase: SAICAR synthetase at 200 uM by coupled assay. A digest of the protocol:
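Human bifunctional AIR carboxylase:SAICAR synthetase (>95% pure by SDS-PAGE); both activities measured together by coupled assay, as described for the chicken enzyme; compounds at 200 μM.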

Data set [5] is described as follows: Chemical stability in aqueous solution assessed as compound decomposition after 45 mins. Format: physicochemical. The settings on record: buffer, 0.75 h.
Data set [6] can be described thus: Inhibition of Escherichia coli N5-CAIR synthetase using variable amounts of 5-aminoimidazole ribonucleotide or ATP by ATPase assay. The gist of the method: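 E. coli enzyme (168 ng) in 1 mL cuvette, 50 mM HEPES pH 7.5, 20 mM KCl, 6.0 mM MgCl2, 1.0 mM NaHCO3, PK/LDH coupling (0.2 mM NADH, 2.0 mM PEP, 4 U PK, 17 U LDH). Preincubated with ATP 3 min at 37 °C. ATP fixed 1.1 mM with AIR 5–250 μM, or AIR fixed 100 μM with ATP 5–250 μM. Start with AIR plus inhibitor (0–50 μM); A340 read at 37 °C.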

Data set [7] is described as follows: Chemical stability in aqueous solution assessed as compound decomposition after 30 mins. Format: physicochemical. The settings on record: buffer, 0.5 h.

Active and inactive are the calls of the source. The calls are words filed in the database; no cut-off is given here.

Broadly, the IC50 is the point on the concentration scale where inhibition reaches its midpoint. Low readings indicate inhibition by little substance, high ones a need for much substance. `COc1cc(C(F)(F)F)c(C(=O)NC2(O)C(=O)c3ccccc3C2=O)cn1`: in data set [1], the IC50 came to 17 µM.

For orientation: Ki means the dissociation constant of the complex between target and ligand, obtained from inhibition or displacement. `Cc1cc2nc3c(=O)[nH]c(=O)nc-3n(C[C@H](O)[C@H](O)[C@H](O)CO)c2cc1C`: the values for the Ki in data set [2] and in data set [3] were 122 µM and 81 µM, respectively. In addition, half-maximal inhibition in data set [1] (IC50) required 20 µM. In data set [4], the result was inactive.

In turn, `Cc1nc(NC2(O)C(=O)c3ccccc3C2=O)cs1` returned an IC50 in data set [1] of 5.6 µM. For the same compound, the Stability entry in data set [5] is given as “Unstable”. The Ki entry in data set [6] was “Not Active”.

`Cc1cc(NC2(O)C(=O)c3ccccc3C2=O)n(C)n1` showed an IC50 in data set [1] of 7.8 µM.

In data set [1], `O=C1C(=O)N(CN2CCOCC2)c2ccc(Br)cc21` gave a half-inhibitory concentration (IC50) of 23 µM.

In data set [1], `CN1CCN(CN2C(=O)C(=O)c3ccccc32)CC1` showed an IC50 of 37 µM.

Take `CCOC(=O)c1noc(C)c1-c1csc(CS(=O)(=O)c2ccc(Cl)cc2)n1`: the Ki in data set [2] amounted to 43 µM; in data set [3], 62 µM. Besides, the IC50 in data set [1] was 10 µM. Further, in data set [4], the outcome was inactive.

On to `CCN(CC)C(=O)CN1C(=O)C(=O)c2ccccc21`, for which the Ki came out at 40 µM in data set [2] and 29 µM in data set [3]. Further, in data set [1], it took 10.5 µM to reach half-maximal inhibition (IC50). The outcome in data set [4] was inactive.

With `COc1cscc1C(=O)NC1(O)C(=O)c2ccccc2C1=O`, in data set [1], the IC50 stood at 17 µM.

Regarding `CCOC(=O)C1CCN(CN2C(=O)C(=O)c3ccccc32)CC1`, the IC50 in data set [1] was determined as 22 µM.

For the compound `O=C(NC1(O)C(=O)c2ccccc2C1=O)c1cccc2c1-c1ccccc1C2=O`, it took 8.7 µM to reach half-maximal inhibition in data set [1] (IC50).

The compound `O=C1C(=O)N(CN2CCN(CN3C(=O)C(=O)c4ccccc43)C2)c2ccccc21` registered a concentration for half-maximal inhibition (IC50) in data set [1] of 69 µM.

Compound `Cc1nonc1NC1(O)C(=O)c2ccccc2C1=O` returned an IC50 in data set [1] of 2.3 µM. The Stability entry in data set [7] is given as “Unstable”. Besides, the Ki entry in data set [6] is recorded as “Not Active”.

For `O=C1Nc2ccc(OC(F)(F)F)cc2C1=O`, the IC50 in data set [1] amounted to 19 µM.
